In ChEMBL document CHEMBL3608216, “Synthesis and evaluation of novel pleuromutilin derivatives with a substituted pyrimidine moiety” (2015):
Converted amounts (≈) assume the structure as drawn. Blank lines part the entries; values can stand above or below the compound they belong to.

Tests used:
Type in all cases: functional
Staphylococcus aureus [1] = test: Antibacterial activity against […] Staphylococcus aureus ATCC 29213 after 24 to 48 hrs by agar dilution method
How it was run: (§1)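 Agar dilution per NCCLS. Compounds at 1.28 mg/mL stock in 15%–30% DMSO/water, two-fold serial dilutions (11 total) in water, mixed 1:10 into hot Mueller-Hinton agar. Inocula from blood slants adjusted to about 10^5–10^6 CFU/mL in 0.90% saline, spotted onto plates, incubated 36.5 °C for 24–48 h. MIC is the lowest concentration giving complete growth inhibition. Run in triplicate.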

[2] = tested on: Staphylococcus epidermidis; test: Antibacterial activity against […] Staphylococcus epidermidis ATCC 35984 after 24 to 48 hrs by agar dilution method; conditions: RP62A; how it was run: as §1
Bacillus subtilis = test: Antibacterial activity against Bacillus subtilis […] after 24 to 48 hrs by agar dilution method
How it was run: (§2)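 Agar dilution per NCCLS. Compounds were dissolved in 15%–30% DMSO in water, serially two-fold diluted in distilled water (11 dilutions) and incorporated into hot Mueller–Hinton agar at a tenfold further dilution. Inocula from blood slants were adjusted to about 10^5–10^6 CFU/mL in 0.90% saline and spotted onto the plates, then incubated at 36.5 °C for 24–48 h. MIC was the lowest concentration giving complete growth inhibition; run in triplicate.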

Escherichia coli = test: Antibacterial activity against Escherichia coli ATCC 25922 after 24 to 48 hrs by agar dilution method; how it was run: as §2
Staphylococcus aureus [3] = test: Antibacterial activity against […] Staphylococcus aureus in iv dosed neutropenic mouse systemic infection model assessed as increase in mouse survival measured on day 4
How it was run: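 Male and female mice made neutropenic with ip cyclophosphamide, 150 mg/kg for four days, then 100 mg/kg one day before inoculation. Infected ip with 0.5 mL MRSA at 10^9 CFU/mL, 10 per group. About 1 h later dosed iv at 2, 3, 4.46, 6.64 and 10 mg/kg in 0.5 mL soybean lecithin:sterile water (1:30). Endpoint was survival at day 4. ED50 calculated by Reed–Muench using the Hill equation.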

Compound: C=C[C@]1(C)C[C@@H](OC(=O)CSCCN(CC)CC)[C@]2(C)[C@H](C)CC[C@]3(CCC(=O)[C@H]32)[C@@H](C)[C@@H]1O.O=C(O)/C=C/C(=O)O [TIAMULIN FUMARATE]
MIC (Staphylococcus aureus [1]): 0.5 µg/mL
MIC [2]: 0.25 µg/mL
MIC (Bacillus subtilis): 32 µg/mL
MIC (Escherichia coli): 8 µg/mL
Activity (Staphylococcus aureus [3]): Dose-dependent effect
ED50 (Staphylococcus aureus [3]; 96 h): 5.95 mg/kg

MIC (Bacillus subtilis): 32 µg/mL (≈ 58.6 µM)
MIC (Escherichia coli): 8 µg/mL (≈ 14.7 µM)
Compound: C=C[C@]1(C)C[C@@H](OC(=O)CSc2nc(O)cc(NC(C)=O)n2)[C@]2(C)[C@H](C)CC[C@]3(CCC(=O)[C@H]32)[C@@H](C)[C@@H]1O

Compound: C=C[C@]1(C)C[C@@H](OC(=O)CSc2nc(N)cc(=O)n2C)[C@]2(C)[C@H](C)CC[C@]3(CCC(=O)[C@H]32)[C@@H](C)[C@@H]1O
MIC (Staphylococcus aureus [1]): 2 µg/mL (≈ 3.86 µM)
MIC [2]: 1 µg/mL (≈ 1.93 µM)
MIC (Bacillus subtilis): 16 µg/mL (≈ 30.9 µM)
MIC (Escherichia coli): 32 µg/mL (≈ 61.8 µM)

Compound: C=C[C@]1(C)C[C@@H](OC(=O)CSc2nc(O)cc(NC(=O)[C@H]3CCCCN3)n2)[C@]2(C)[C@H](C)CC[C@]3(CCC(=O)[C@H]32)[C@@H](C)[C@@H]1O
MIC (Staphylococcus aureus [1]): 8 µg/mL (≈ 13 µM)
MIC [2]: 2 µg/mL (≈ 3.25 µM)
MIC (Bacillus subtilis): 16 µg/mL (≈ 26 µM)
MIC (Escherichia coli): 32 µg/mL (≈ 52 µM)

Compound: C=C[C@]1(C)C[C@@H](OC(=O)CSc2nc(N)cc(OC)n2)[C@]2(C)[C@H](C)CC[C@]3(CCC(=O)[C@H]32)[C@@H](C)[C@@H]1O
MIC (Staphylococcus aureus [1]): 1 µg/mL (≈ 1.93 µM)
MIC [2]: 0.5 µg/mL (≈ 0.966 µM)
MIC (Bacillus subtilis): 16 µg/mL (≈ 30.9 µM)
MIC (Escherichia coli): 32 µg/mL (≈ 61.8 µM)

Compound: C=C[C@]1(C)C[C@@H](OC(=O)CSc2nc(O)cc(NC(=O)[C@@H]3CCCCN3)n2)[C@]2(C)[C@H](C)CC[C@]3(CCC(=O)[C@H]32)[C@@H](C)[C@@H]1O
MIC (Staphylococcus aureus [1]): 4 µg/mL (≈ 6.51 µM)
MIC [2]: 1 µg/mL (≈ 1.63 µM)
MIC (Bacillus subtilis): 16 µg/mL (≈ 26 µM)
MIC (Escherichia coli): 16 µg/mL (≈ 26 µM)

Compound: C=C[C@]1(C)C[C@@H](OC(=O)CSc2nc(O)cc(NC(=O)[C@@H](N)C(C)C)n2)[C@]2(C)[C@H](C)CC[C@]3(CCC(=O)[C@H]32)[C@@H](C)[C@@H]1O
MIC (Staphylococcus aureus [1]): 2 µg/mL (≈ 3.32 µM)
MIC [2]: 0.5 µg/mL (≈ 0.829 µM)
MIC (Bacillus subtilis): 16 µg/mL (≈ 26.5 µM)
MIC (Escherichia coli): 32 µg/mL (≈ 53.1 µM)

Compound: C=C[C@]1(C)C[C@@H](OC(=O)CSc2nc(O)cc(NC(=O)[C@H](N)C(C)C)n2)[C@]2(C)[C@H](C)CC[C@]3(CCC(=O)[C@H]32)[C@@H](C)[C@@H]1O
MIC (Staphylococcus aureus [1]): 1 µg/mL (≈ 1.66 µM)
MIC [2]: 0.125 µg/mL (≈ 0.207 µM)
MIC (Bacillus subtilis): 8 µg/mL (≈ 13.3 µM)
MIC (Escherichia coli): 64 µg/mL (≈ 106 µM)

Compound: C=C[C@]1(C)C[C@@H](OC(=O)CSc2nc(N)cc(O)n2)[C@]2(C)[C@H](C)CC[C@]3(CCC(=O)[C@H]32)[C@@H](C)[C@@H]1O
MIC (Staphylococcus aureus [1]): 0.25 µg/mL (≈ 0.496 µM)
MIC [2]: 0.125 µg/mL (≈ 0.248 µM)
MIC (Bacillus subtilis): 32 µg/mL (≈ 63.5 µM)
MIC (Escherichia coli): 16 µg/mL (≈ 31.8 µM)
